According to ChEMBL document CHEMBL1145295, “Synthesis and biological evaluation of 5-arylamino-6-chloro-1H-indazole-4,7-diones as inhibitors of protein kinase B/Akt” (Bioorg Med Chem Lett, 2006):
The source made the active and inactive calls. No cut-off for these calls is given here.

How the values were obtained:
[1] = biological target: RAC-alpha serine/threonine-protein kinase (Homo sapiens, UniProt P31749); experiment: Inhibition of Akt1 activity assessed as decrease in GSK3 phosphorylation; format: functional
In short: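 Akt1 enzyme (10 U/µL) preincubated 10 min at 37 °C with compound in DMSO in HEPES 20 mM, NaCl 14.3 mM, EDTA 1 mM, DTT 2 mM. Then 3 µL of 2 mM ATP and GSK3 fusion protein added, 30 min at 37 °C. Stopped at 70 °C for 5 min. Phospho-GSK3 detected by SDS-PAGE/Western or dot blot with anti-phospho (Ser21/9) antibody, ECL and densitometry.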

[2] = Cytotoxicity against human KATO3 cells by MTT assay; format: functional, cell-based
In short: (§1)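 MTT colorimetric cytotoxicity assay following NCI protocols. Cells grown in DMEM with 10% heat-inactivated FBS at 37 °C, 5% CO₂.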

[3] = test system: HepG2; experiment: Cytotoxicity against human HepG2 cells by MTT assay; format: functional, cell-based; in short: as §1
[4] = test system: PC-3; experiment: Cytotoxicity against human PC3 cells by MTT assay; format: functional, cell-based; in short: as §1
[5] = biological target: T1, Serine/threonine-protein kinase AKT (Homo sapiens) (UniProt P31751+Q9Y243+P31749); experiment: Inhibition of GSK3-alpha phosphorylation in PC3 cells at 10 uM upto 5 hrs; format: functional, cell-based; details: PC-3, TDE = time-dependent effect
In short: (§2)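 PC-3 cells (2×10⁶) cultured one day in DMEM/10% FBS, then exposed to 10 µM compound for up to 5 h. Lysates (70 µg) resolved on 12% gel. Western blot with anti-phospho-GSK3α/β (Ser21/9), anti-phospho-Akt (Ser473), anti-Akt and anti-GSK3β antibodies, ECL and densitometry. Values are relative to DMSO treatment.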

[6] = biological target: T1, Serine/threonine-protein kinase AKT (Homo sapiens); experiment: Inhibition of GSK3-beta phosphorylation in PC3 cells at 10 uM upto 5 hrs; format: functional, cell-based; details: PC-3, TDE = time-dependent effect; in short: as §2
[7] = test system: PC-3; experiment: Inhibition of Akt1 phosphorylation in PC3 cells at 10 uM upto 5 hrs; format: functional, cell-based; details: Homo sapiens; in short: as §2
[8] = test system: PC-3; experiment: Antitumor activity against human PC3 cell xenografted in nude mouse at 5 mg/kg/day after 16 days; format: functional
In short: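 Male nude mice, 4 weeks old, inoculated sc in the flank with PC-3 cells (10⁶ cells/site). At 200 mm³ tumors, randomized into groups (n = 6). Dosed iv daily for 16 days in cremophor vehicle (ethanol 7%, cremophor 7%, water). Tumors measured twice weekly by caliper, volume = length·width²/2. Inhibition is relative to vehicle at day 16.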

Sequence of RAC-alpha serine/threonine-protein kinase (P31749 whole entry, the tested form may be a part): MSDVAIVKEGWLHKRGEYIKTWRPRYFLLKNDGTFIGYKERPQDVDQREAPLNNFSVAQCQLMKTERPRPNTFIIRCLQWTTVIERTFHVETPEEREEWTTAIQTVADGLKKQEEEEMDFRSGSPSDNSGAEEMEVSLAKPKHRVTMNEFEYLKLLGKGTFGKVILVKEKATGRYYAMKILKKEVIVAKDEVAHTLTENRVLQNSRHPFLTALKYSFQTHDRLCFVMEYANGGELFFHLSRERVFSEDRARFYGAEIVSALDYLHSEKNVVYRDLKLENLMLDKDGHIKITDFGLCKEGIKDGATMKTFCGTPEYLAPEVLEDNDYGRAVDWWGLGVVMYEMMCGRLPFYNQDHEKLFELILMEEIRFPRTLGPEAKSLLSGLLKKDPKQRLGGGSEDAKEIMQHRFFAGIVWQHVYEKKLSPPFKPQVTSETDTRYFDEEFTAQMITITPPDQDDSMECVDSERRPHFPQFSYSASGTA
T1 sequence (P31749 whole entry, looked up): as the sequence (P31749 whole entry, the tested form may be a part) above
T1 sequence (P31751 whole entry, looked up): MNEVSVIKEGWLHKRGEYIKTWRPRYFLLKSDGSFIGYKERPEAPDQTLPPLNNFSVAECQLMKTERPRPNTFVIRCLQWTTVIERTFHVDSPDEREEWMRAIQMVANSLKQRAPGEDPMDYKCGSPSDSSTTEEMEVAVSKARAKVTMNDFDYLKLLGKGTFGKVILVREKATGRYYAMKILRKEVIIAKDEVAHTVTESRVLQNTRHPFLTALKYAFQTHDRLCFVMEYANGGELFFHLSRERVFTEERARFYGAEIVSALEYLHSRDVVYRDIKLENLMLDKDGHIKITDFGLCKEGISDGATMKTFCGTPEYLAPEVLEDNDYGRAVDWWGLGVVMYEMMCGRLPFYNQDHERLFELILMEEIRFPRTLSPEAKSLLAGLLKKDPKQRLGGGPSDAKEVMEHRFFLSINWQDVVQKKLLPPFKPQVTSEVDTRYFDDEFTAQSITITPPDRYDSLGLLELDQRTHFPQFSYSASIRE
T1 sequence (Q9Y243 whole entry, looked up): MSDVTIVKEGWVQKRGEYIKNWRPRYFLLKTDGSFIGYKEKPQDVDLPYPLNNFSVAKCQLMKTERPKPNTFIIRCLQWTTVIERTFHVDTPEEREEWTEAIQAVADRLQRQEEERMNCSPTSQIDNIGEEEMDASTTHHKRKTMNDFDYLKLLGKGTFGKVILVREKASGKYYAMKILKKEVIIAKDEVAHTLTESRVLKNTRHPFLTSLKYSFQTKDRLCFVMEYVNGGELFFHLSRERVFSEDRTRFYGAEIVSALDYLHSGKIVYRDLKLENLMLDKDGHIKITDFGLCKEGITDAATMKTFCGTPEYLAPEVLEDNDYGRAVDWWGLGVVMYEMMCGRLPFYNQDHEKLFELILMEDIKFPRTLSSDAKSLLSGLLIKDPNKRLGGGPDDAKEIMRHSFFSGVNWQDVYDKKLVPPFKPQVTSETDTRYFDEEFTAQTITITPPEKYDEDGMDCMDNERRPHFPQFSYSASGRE

Row | SMILES | IC50 [1] | inhibition [5] | inhibition [6] | IC50 [2] | IC50 [3] | IC50 [4] | Activity [7] | Activity [8]
1 | Nc1ccc(N)c2[nH]ncc12 | > 50 µM |  |  | > 100 µM | > 100 µM |  |  | 
2 | Cc1cc(C)cc(SC2=C(Cl)C(=O)c3[nH]ncc3C2=O)c1 | > 50 µM |  |  | > 100 µM | > 100 µM |  |  | 
3 | O=C1C(Nc2ccc(F)cc2F)=C(Cl)C(=O)c2[nH]ncc21 | 16 µM |  |  | 9.9 µM | 2 µM |  |  | 
4 | O=C1C(Nc2cc(F)cc(F)c2)=C(Cl)C(=O)c2[nH]ncc21 | > 50 µM |  |  | 75.8 µM | 37.6 µM |  |  | 
5 | O=C1C(Nc2ccc(F)cc2)=C(Cl)C(=O)c2[nH]ncc21 | > 50 µM |  |  | 61.4 µM | 37.2 µM |  |  | 

Continued, in another order:

Row | IC50 [1] | inhibition [5] | inhibition [6] | SMILES | IC50 [2] | IC50 [3] | IC50 [4] | Activity [7] | Activity [8]
6 | 12.3 µM |  |  | O=C1C(Sc2ccc(Cl)c(Cl)c2)=C(Cl)C(=O)c2[nH]ncc21 | > 100 µM | 88.7 µM |  |  | 
7 | 13.9 µM |  |  | O=C1C(Nc2cccc(Br)c2)=C(Cl)C(=O)c2[nH]ncc21 | 8.9 µM | 6.1 µM |  |  | 
8 | 15.8 µM |  |  | O=C1C(Nc2ccccc2F)=C(Cl)C(=O)c2[nH]ncc21 | 20.2 µM | 15.8 µM |  |  | 
9 | 4.9 µM |  |  | CCOc1ccc(NC2=C(Cl)C(=O)c3[nH]ncc3C2=O)cc1 | 9.7 µM | 11.2 µM |  |  | 
10 | 12.4 µM | tde | tde | O=C1C(Nc2ccc(C(F)(F)F)cc2)=C(Cl)C(=O)c2[nH]ncc21 | 13.8 µM | 9.2 µM | 13.7 µM | Active | 27.1%
11 | 11.8 µM | tde | tde | O=C1C(Nc2cccc(F)c2)=C(Cl)C(=O)c2[nH]ncc21 | 3.9 µM | 8.9 µM | 6.3 µM | Active | 
